# Source: PubChem BioAssay
# Calb FLC = C. albicans growth modulation with fluconazole. 0.57% of 300,000 active. growth inhibition, % (test concentration not listed). C. albicans CaCi-2 (fluconazole-resistant clinical isolate) + fluconazole, Alamar Blue growth, 48 h. AID 1979;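 active = growth inhibition above about 58% in most replicates, limit read from the data, passing the limit was not always enough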;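 note: all wells also contain fluconazole at 8 µg/ml as a sub-toxic cotreatment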
# ATG4B inhibitor = blocks human ATG4B protease cleavage of LC3 substrate; 0.51% of 340,000 active; ATG4B cleavage of LC3-PLA2, NBD-HPC fluorescence, 1 h; Q9Y4P1; inhibition, % at 8.33 µM; in the data active = inhibition above about 40%
# Target sequence (Q9Y4P1 whole entry, looked up): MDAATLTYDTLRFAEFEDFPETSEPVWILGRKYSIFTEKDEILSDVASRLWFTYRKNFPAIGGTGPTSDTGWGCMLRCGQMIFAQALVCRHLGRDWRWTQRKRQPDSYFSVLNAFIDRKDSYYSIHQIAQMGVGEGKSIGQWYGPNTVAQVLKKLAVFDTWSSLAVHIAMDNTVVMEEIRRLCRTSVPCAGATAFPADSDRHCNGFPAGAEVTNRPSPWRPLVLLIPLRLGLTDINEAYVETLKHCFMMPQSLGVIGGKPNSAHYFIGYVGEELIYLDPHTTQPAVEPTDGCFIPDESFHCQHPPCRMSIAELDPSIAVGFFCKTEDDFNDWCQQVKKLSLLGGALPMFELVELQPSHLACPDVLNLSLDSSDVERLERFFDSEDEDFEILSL
# NLRP3 yeast inh = inhibitors of NALP3 inflammasome in yeast; 0.39% of 330,000 active; Yeast reconstituted NLRP3/ASC/caspase-1, beta-gal luminescence, 24 h; inhibition, % at 10 µM;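 active = inhibition of 50% or more; inactive = inhibition below 50%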
# ALR inh = blocks human ALR sulfhydryl oxidase activity. AID 485317. inhibition, % (test concentration not listed). purified ALR, DTT oxidation, H2O2 HRP-luminol luminescence. 3.8% of 290,000 active. P55789;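 active = mean replicate inhibition above about 79%, with every replicate also reaching it, limit read from the data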
# NALP1 inh = blocks the NALP1 inflammasome reconstituted in yeast; S. cerevisiae NALP1/ASC/caspase-1 growth, X-gal OD620, 72 h; inhibition, % at 10 µM; 0.61% of 280,000 active; in the data active = inhibition mostly above about 24%, no sharp cut-off; inactive = mostly below about 32%
# UCH37 DUB inh = inhibitors of human deubiquitinating enzyme UCH37; Q9Y5K5; 0.33% of 330,000 active; inhibition, % (test concentration not listed); purified proteasome/UCH37, Ub-AMC cleavage fluorescence; AID 588478;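 active = mean inhibition over replicate wells above about 20%, limit read from the data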
#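 assay system = human UCH37 enzyme supplied as purified proteasome complex | amount = proteasome at 0.15 nM in the dispensed enzyme solution | schedule = 30 min compound-proteasome preincubation then 25 min substrate reaction, room temperature | measured by = fluorescence, ex 355 nm, em 460 nm | benchmarks = no-proteasome wells (full inhibition) and compound-free wells (no inhibition)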
# Numbers stand for hits; 0 = inactive; ? = inconclusive; - = no result shown. Only some compounds are listed: those with a hit (about 4.8% of all), similar ones and a draw of the others.
SMILES,Calb FLC,ATG4B inhibitor,NLRP3 yeast inh,ALR inh,NALP1 inh,UCH37 DUB inh
CC(=NNC(=O)c1ccc(CN2CCOCC2)cc1)c1ccc(NC(=O)c2ccccc2)cc1,-,-,-,-,-,0
CCC(=O)Nc1ccc(N2CCCCC2)cc1,0,0,0,-,40,0
O=C(Cc1ccccc1)NN=Cc1ccc(OC(=O)/C=C\c2ccco2)cc1,-,-,-,-,-,0
O=C(c1cccs1)N1CCN(c2ccc(F)cc2)CC1,0,0,0,-,0,0
CCOC(=O)c1c(N)sc(C(=O)N(CC)CC)c1C,0,0,0,96,0,0
CC(=NNC(=O)COc1ccc(C)cc1C(C)C)c1cc2ccccc2o1,-,-,-,-,-,0
CC(=NNC(=O)c1cccc(F)c1)c1cccc(NC(=O)c2ccc(F)cc2)c1,-,-,-,-,-,0
COc1ccc(C2N=C(Nc3ccc(C)cc3)Nc3nc(C)cc(=O)n32)cc1 (stereo not given),110,0,0,0,0,0
COc1cc(C=NNC(=O)C(Cc2c[nH]c3ccccc23)NC(=O)OCc2ccccc2)cc([N+](=O)[O-])c1O (stereo not given),-,-,-,-,-,0
CC(=NO)c1cccc(N2Cc3ccccc3C2)c1,-,-,-,-,-,0
Cc1cccc(N2CCN(C(=O)CCN3C(=O)C4C5C=CC(C5)C4C3=O)CC2C)c1 (stereo not given),0,0,0,84,0,0
O=C(Nc1ccc2c(c1)nc1n2CCSC1)c1ccccc1,0,0,0,99,0,0
Cc1cn(-c2ccccc2)c(C)c1C=NNc1nc(N2CCOCC2)nc(N2CCOCC2)n1,-,-,-,-,-,0
CN(C)c1ccc(C(=O)Nc2nc3c(s2)CCCC3)cc1,0,0,0,96.4,0,0
CC(=O)Nc1ccc(Br)c(Cl)c1,0,0,0,0,0,0
O=C(CSc1ccc2ccccc2c1)N1CCN(c2ccc(O)cc2)CC1,0,0,0,98,0,0
O=C(NN=Cc1cccnc1)c1ccccc1OCc1ccc(Cl)cc1,-,-,-,-,-,0
COc1cc(OC)c2ccc(=O)oc2c1C(CCN1CCCCC1)c1ccc(N(C)C)cc1 (stereo not given),0,0,0,98.6,0,0
COc1cccc(CN2CCC(CO)(CC3CCCCO3)CC2)c1 (stereo not given),0,0,0,0,0,0
CCC(C)n1cnc2c(c1=O)c1nc3ccccc3nc1n2-c1ccc2c(c1)OCCO2 (stereo not given),0,0,0,0,0,0
CC(=O)c1cccc(NC(=O)CSc2nc(=O)n(Cc3ccccn3)c3c2CCC3)c1,0,0,0,99,-,0
C=CCNC(=S)N/N=C(\C)c1cccnc1,0,0,0,83,0,-
CCOc1ccccc1Nc1nnc(SCC(=O)NC(Cc2c[nH]c3ccccc23)C(=O)O)s1 (stereo not given),0,0,0,0,0,0
O=c1[nH]c2ccc(NC(=S)Nc3ccccc3)cc2[nH]1,0,0,0,90,0,0
COc1ccc(CNc2ncc(-c3ccccc3)n2C)c(OC)c1OC,0,0,0,0,0,0
SMILES,Calb FLC,ATG4B inhibitor,NLRP3 yeast inh,ALR inh,NALP1 inh,UCH37 DUB inh
Oc1cccc2ccc(Nc3ccccn3)nc12,103,0,0,?,0,0
Cn1cnc2cc(NCc3ccccc3Cl)ccc21,0,0,0,90,0,0
CCN(CCCNc1ncnc2nc[nH]c12)c1cccc(C)c1,0,0,0,99,0,0
O=C1C(Cl)=C(NS(=O)(=O)c2ccc([N+](=O)[O-])cc2)C(=O)c2ccccc21,0,0,0,0,-,24.5
COCCCN1C(=O)C(=O)/C(=C(/O)c2ccc(OC)cc2)C1c1ccc(O)c(OC)c1 (stereo not given),0,0,0,0,0,0
Nc1n[nH]c(N)c1N=Nc1cccc(F)c1,0,0,0,-,0,-
Cc1cc(N/N=C/c2ccc(O)cc2O)c2ccccc2n1,0,0,0,97,0,-
CC(=O)Nc1ccc(SCC(=O)Nc2sccc2C#N)cc1,0,0,0,98.8,0,0
COc1ccc(C=NNC(=O)CCc2ccccc2)cc1O,-,-,-,-,-,0
CC(=NNS(=O)(=O)c1ccc(C)cc1)c1c(O)c2ccccc2oc1=O,-,-,-,-,-,0
CCOC(=O)/C(=C\c1cn(C)c2ccccc12)[N+](=O)[O-],0,0,0,95.5,-,0
CC1(C)c2cc(Cl)ccc2-n2c1cc(O)c(-c1ccccc1)c2=O,0,0,0,?,-,-
CN(C)Cc1c(C(=O)NN=C/C=C/c2ccccc2)nnn1-c1nonc1N,-,-,-,-,-,0
CCC(C)(C)n1nnnc1C(c1ccc2ncccc2c1)N1CCN(c2ccc(O)cc2)CC1 (stereo not given),0,0,0,100,-,0
CC(=O)Nc1nc(-c2cccs2)cs1,0,0,0,0,0,0
Cc1ccc(S(=O)(=O)N2CCOC2CNC(=O)C(=O)NCCc2c[nH]c3ccccc23)cc1 (stereo not given),0,0,0,0,0,29.0
Cc1ccc(-c2ccc(CCC(=O)O)n2NC(=O)c2cccs2)cc1,0,0,0,98.9,0,0
CN(C)CC(=O)c1ccc(-c2ccccc2)cc1,0,0,0,0,0,0
